The text below walks through data of ChEMBL document CHEMBL4196123, “Discovery of an Orally Bioavailable Dual PI3K/mTOR Inhibitor Based on Sulfonyl-Substituted Morpholinopyrimidines” (ACS Med Chem Lett, 2018).

In general, IC50 refers to the concentration that gives 50% inhibition. As a reminder, the Papp A→B is how fast a substance crosses the layer from the apical side. As usually defined, the clearance is a measure of how efficiently the substance is removed, as volume per time.

The target of data set [1] is PI3-kinase p110-delta/p85-alpha (Homo sapiens, UniProt O00329). Description: Inhibition of recombinant human full-length N-terminal His6-tagged p110delta/recombinant human full length p85alpha expressed in baculovirus infected Sf21 insect cells using PIP2 as substrate measured after 1 hr by Alexa633 Tracer-based fluorescence polarization assay. In general terms: Polarisation of emitted light reports the rotation of a fluorescent probe.

Data set [2] can be described thus: Intrinsic clearance in mouse liver microsomes at […] pretreated up to 45 mins followed by NADPH addition and measured by LC-MS/MS analysis. Format: ADME, microsome. The conditions noted are these: read-out: CLH. (In general: Liver microsomes are vesicles of endoplasmic reticulum, rich in cytochrome P450 enzymes.)
The target of a further data set is Cytochrome P450 1A2 (Homo sapiens, UniProt P05177). In words: Inhibition of CYP1A2 in human liver microsomes using phenacetin as substrate pretreated for 5 mins followed by NADPH addition and measured after 10 mins by LC-MS analysis. Format: ADME.
The target in a further data set is Cytochrome P450 2B6 (Homo sapiens, UniProt P20813). Description: Inhibition of CYP2B6 in human liver microsomes using bupropion as substrate pretreated for 5 mins followed by NADPH addition and measured after 10 mins by LC-MS analysis. It counts as ADME.
For a further data set, the target named is Cytochrome P450 2C19 (Homo sapiens, UniProt P33261). In words: Inhibition of CYP2C19 in human liver microsomes using S-Mephenytoin as substrate pretreated for 5 mins followed by NADPH addition and measured after 45 mins by LC-MS analysis. Format: ADME.
The next data set concerns the target Cytochrome P450 2D6 (Homo sapiens, UniProt P10635). In words: Inhibition of CYP2D6 in human liver microsomes using bufuralol as substrate pretreated for 5 mins followed by NADPH addition and measured after 10 mins by LC-MS analysis. It counts as ADME.
A short description of data set [3]: Apparent permeability across apical to basolateral side in human Caco2 cells measured after 90 mins by LC-MS/MS analysis. The conditions noted are these: Caco-2. It counts as ADME, cell-based. In general terms: Caco-2 cells form a polarised layer with tight junctions and transporters.
The nature of data set [4]: Clearance in CD1 mouse at 5 mg/kg, iv by LC-MS/MS analysis. It counts as ADME, organism-based. The conditions noted are these: in vivo.
The test system of the next data set is HT-29. In words: Antitumor activity against human HT-29 cells harboring PIK3CA P449T mutant xenografted in Balb/c nu/nu mouse assessed as tumor growth inhibition at 7.5 mg/kg, po administered daily via gavage for 27 days relative to control. It counts as functional. The following applies: HT-29, po, 648 h, read-out: TGI. Put shortly:
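Balb/c nu/nu mice carrying HT-29 xenografts were dosed by daily oral gavage for 27 days, starting when mean tumor size was about 240 mm³; vehicle group as control. Tumor volume estimated over time, and TGI calculated after 27 days. Mean ± SEM, n = 6. Dunnett's multiple comparison test.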

Cytochrome P450 2D6, sequence (P10635 whole entry): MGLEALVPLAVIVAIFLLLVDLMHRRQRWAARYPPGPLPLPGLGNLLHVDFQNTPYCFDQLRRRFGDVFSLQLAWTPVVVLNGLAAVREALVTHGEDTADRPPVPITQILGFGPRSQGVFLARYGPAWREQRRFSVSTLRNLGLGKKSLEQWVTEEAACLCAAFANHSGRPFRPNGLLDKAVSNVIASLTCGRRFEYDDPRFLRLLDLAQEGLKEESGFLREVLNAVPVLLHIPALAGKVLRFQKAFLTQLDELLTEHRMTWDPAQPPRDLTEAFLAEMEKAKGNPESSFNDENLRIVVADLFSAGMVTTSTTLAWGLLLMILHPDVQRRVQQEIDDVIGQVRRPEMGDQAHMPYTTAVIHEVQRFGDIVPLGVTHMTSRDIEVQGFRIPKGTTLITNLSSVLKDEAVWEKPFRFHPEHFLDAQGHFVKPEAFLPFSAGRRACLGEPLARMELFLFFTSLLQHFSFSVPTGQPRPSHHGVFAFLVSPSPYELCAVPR
Cytochrome P450 2B6, sequence (P20813 whole entry): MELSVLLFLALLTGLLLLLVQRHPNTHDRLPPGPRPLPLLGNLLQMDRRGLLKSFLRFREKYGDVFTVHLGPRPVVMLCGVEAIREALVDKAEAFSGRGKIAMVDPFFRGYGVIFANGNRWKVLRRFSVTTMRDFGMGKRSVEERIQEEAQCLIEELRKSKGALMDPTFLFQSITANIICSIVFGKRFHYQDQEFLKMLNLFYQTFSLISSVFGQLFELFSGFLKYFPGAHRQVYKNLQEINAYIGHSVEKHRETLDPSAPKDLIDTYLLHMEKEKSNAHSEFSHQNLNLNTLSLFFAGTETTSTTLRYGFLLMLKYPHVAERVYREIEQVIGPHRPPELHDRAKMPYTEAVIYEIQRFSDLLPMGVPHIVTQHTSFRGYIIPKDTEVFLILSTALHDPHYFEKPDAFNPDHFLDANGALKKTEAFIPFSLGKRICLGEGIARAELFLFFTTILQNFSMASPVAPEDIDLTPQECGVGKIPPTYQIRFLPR
Cytochrome P450 2C19, sequence (P33261 whole entry): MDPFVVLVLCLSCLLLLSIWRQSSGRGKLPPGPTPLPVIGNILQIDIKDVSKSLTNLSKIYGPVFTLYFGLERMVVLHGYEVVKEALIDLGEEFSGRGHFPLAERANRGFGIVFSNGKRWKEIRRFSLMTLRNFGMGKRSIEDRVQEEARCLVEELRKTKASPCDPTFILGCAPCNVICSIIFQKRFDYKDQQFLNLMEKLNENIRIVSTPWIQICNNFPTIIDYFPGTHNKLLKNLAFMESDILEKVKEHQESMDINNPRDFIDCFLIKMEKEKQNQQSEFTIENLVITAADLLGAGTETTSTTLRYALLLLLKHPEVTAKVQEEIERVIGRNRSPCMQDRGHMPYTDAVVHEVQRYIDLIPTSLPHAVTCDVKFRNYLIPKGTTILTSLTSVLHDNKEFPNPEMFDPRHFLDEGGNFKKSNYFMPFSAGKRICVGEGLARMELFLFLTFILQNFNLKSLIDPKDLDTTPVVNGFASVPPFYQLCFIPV
PI3-kinase p110-delta/p85-alpha, sequence (P27986 whole entry): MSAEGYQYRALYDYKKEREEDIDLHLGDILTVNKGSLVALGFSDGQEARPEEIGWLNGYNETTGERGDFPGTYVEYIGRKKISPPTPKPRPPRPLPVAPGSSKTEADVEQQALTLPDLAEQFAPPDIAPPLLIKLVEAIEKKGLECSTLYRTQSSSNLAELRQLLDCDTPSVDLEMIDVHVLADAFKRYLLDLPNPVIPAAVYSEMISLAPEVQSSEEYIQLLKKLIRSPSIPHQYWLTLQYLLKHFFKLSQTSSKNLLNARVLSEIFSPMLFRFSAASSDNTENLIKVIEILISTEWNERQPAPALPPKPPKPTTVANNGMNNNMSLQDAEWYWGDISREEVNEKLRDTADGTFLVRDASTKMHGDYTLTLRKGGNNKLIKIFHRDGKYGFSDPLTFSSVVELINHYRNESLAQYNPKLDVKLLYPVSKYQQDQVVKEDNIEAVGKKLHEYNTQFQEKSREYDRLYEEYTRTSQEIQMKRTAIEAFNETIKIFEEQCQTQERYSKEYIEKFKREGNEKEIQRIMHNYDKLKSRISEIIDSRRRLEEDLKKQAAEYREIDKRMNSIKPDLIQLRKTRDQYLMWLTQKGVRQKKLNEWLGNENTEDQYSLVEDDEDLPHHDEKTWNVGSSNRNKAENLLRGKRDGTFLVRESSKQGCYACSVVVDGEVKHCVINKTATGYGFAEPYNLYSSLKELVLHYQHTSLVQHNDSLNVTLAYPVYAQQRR
PI3-kinase p110-delta/p85-alpha, sequence (O00329 whole entry): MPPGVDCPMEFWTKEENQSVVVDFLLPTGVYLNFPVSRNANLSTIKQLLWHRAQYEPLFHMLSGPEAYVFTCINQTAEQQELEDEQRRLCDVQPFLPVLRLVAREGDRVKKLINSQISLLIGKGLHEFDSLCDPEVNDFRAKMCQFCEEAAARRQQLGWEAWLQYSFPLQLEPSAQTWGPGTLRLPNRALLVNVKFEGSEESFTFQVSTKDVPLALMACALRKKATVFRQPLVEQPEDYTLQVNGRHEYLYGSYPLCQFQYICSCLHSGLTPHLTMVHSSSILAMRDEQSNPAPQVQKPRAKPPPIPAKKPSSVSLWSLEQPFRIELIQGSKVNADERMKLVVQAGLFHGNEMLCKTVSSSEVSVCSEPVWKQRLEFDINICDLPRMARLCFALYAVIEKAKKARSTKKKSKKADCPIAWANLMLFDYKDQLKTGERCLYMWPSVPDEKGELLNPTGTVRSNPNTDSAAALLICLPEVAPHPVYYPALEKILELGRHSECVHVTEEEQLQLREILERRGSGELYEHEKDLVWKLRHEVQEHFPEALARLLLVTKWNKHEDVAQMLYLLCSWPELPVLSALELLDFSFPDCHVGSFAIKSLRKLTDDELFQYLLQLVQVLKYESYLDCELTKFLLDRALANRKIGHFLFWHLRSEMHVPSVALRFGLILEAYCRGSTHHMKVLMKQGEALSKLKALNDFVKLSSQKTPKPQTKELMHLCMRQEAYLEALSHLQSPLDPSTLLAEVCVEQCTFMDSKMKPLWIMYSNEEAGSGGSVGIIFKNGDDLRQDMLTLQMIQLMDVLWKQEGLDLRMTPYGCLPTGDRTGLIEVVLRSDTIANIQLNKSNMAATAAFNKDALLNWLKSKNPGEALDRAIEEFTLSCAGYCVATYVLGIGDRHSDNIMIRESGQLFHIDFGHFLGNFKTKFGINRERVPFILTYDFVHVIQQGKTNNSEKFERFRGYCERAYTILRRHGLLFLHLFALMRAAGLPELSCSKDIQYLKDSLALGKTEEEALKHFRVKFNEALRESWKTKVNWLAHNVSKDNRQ
Cytochrome P450 1A2, sequence (P05177 whole entry): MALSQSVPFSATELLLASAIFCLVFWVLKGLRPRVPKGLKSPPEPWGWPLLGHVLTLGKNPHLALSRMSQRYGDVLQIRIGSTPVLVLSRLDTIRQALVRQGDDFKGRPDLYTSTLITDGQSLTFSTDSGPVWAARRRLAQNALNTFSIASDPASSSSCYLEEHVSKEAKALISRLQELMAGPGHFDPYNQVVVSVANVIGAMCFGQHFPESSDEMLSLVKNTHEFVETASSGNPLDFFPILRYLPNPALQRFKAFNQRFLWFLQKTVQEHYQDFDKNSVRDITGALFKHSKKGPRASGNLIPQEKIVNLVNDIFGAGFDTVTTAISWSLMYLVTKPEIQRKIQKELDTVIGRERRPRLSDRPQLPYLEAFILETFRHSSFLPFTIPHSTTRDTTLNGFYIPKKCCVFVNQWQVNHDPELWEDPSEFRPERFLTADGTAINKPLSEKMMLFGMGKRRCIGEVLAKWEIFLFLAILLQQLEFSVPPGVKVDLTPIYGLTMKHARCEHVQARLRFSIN

Take `C[C@H]1COCCN1c1nc(-c2cnc(N)cc2F)cc(C2(S(C)(=O)=O)CC2)n1`: the IC50 in [1] was 0.046 µM; on Cytochrome P450 1A2 it was more than 10 µM; at Cytochrome P450 2B6, more than 10 µM; at Cytochrome P450 2C19, more than 10 µM; on Cytochrome P450 2D6, more than 10 µM. Moreover, the CLint scaled in [2] was 40 to 140 mL/min/kg. Moreover, in data set [3], the Papp A→B at 1.5 h was more than 10 ×10⁻⁶ cm/s. For the same compound, the clearance in data set [4] is 15.2 mL/min/kg. Moreover, the inhibition in vivo at 7.5 mg/kg in the data set on HT-29 is 72.9%.
